Values after ≈ are worked out from the molar mass of the structure shown. Active and inactive are the calls of the source. The calls are words filed in the database; no cut-off is given here.
Assays:
[1] = tested on: Candida albicans; assay: Antifungal activity against Candida albicans Berhaut 62I after 24 hrs; type: functional
How it was run: (§1)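 Serial dilutions of each chalcone in meat-pepton broth in tubes; inoculum 10⁵ cells/ml; 37 °C, 24 h. MIC taken as the lowest dilution with no visible growth against inoculated drug-free broth. Tubes without visible growth streaked onto meat-pepton agar, 37 °C, 24 h, and checked for growth.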

[2] = tested on: Candida albicans; assay: Growth inhibition of Candida albicans Berhaut 62I by agar cup method; type: functional
How it was run: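 Each well received 100 µl of sample dissolved in 96% EtOH. Pre-diffusion at 4 °C for 2 h, then 37 °C for 48 h. Read-out was inhibitory zone diameter, with ≥15 mm initially counted as active. Pure solvent served as control.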

[3] = tested on: Candida albicans; assay: Antifungal activity against Candida albicans Berhaut 62I in meat-pepton broth; type: functional; how it was run: as §1
[4] = tested on: Candida albicans; assay: Antifungal activity against Candida albicans Berhaut 62I at 2000 ug/ml; type: functional, organism-based
[5] = Candida albicans, Berhaut 62I, read-out: MIC

Structure (SMILES) | MIC [1] | MIC [3, 5] | MIC [3] | inhibition zone (IZ) [2] | Activity [4]
CN(C)c1ccc(/C=C/C(=O)c2ccccc2)cc1 | 500 µg/mL (≈ 1990 µM) | 500 µg/mL (≈ 1990 µM) | – | 0 mm | –
O=C(/C=C/c1ccc(Cl)cc1)c1ccccc1 [4-CHLORO CHALCONE] | 500 µg/mL (≈ 2060 µM) | 500 µg/mL (≈ 2060 µM) | – | 0 mm | –
COc1ccc(/C=C/C(=O)c2cc(OC)c(OC)c(OC)c2)cc1 | 500 µg/mL (≈ 1520 µM) | 500 µg/mL (≈ 1520 µM) | – | 0 mm | –
CC(=O)Nc1ccc(/C=C/C(=O)c2ccc(Cl)cc2)cc1 | 500 µg/mL (≈ 1670 µM) | 500 µg/mL (≈ 1670 µM) | – | 0 mm | –
COc1ccc(/C=C/C(=O)c2ccc(Cl)cc2)cc1 | 500 µg/mL (≈ 1830 µM) | 500 µg/mL (≈ 1830 µM) | – | 0 mm | –
COc1cc(C(=O)/C=C/c2ccc(NC(C)=O)cc2)cc(OC)c1OC | 500 µg/mL (≈ 1410 µM) | 500 µg/mL (≈ 1410 µM) | – | 0 mm | –
CN(C)c1ccc(/C=C/C(=O)c2ccc(Cl)cc2)cc1 | 500 µg/mL (≈ 1750 µM) | 500 µg/mL (≈ 1750 µM) | – | 0 mm | –
O=C(/C=C/c1ccccc1)c1ccc(Cl)cc1 | 500 µg/mL (≈ 2060 µM) | 500 µg/mL (≈ 2060 µM) | – | 0 mm | –
COc1cccc(/C=C/C(=O)c2ccc(Cl)cc2)c1O | 500 µg/mL (≈ 1730 µM) | 500 µg/mL (≈ 1730 µM) | – | 0 mm | –
Cc1ccc(/C=C/C(=O)c2ccc(Cl)cc2)cc1 | 500 µg/mL (≈ 1950 µM) | 500 µg/mL (≈ 1950 µM) | – | 0 mm | –
COc1ccc(/C=C/C(=O)c2ccccc2)cc1O | 500 µg/mL (≈ 1970 µM) | 500 µg/mL (≈ 1970 µM) | – | 0 mm | –
O=C(/C=C/C=C/c1ccccc1)c1ccccc1 | – | – | – | – | inactive
COc1cc(C(=O)/C=C/c2ccc(C)cc2)cc(OC)c1OC | 500 µg/mL (≈ 1600 µM) | 500 µg/mL (≈ 1600 µM) | – | 0 mm | –
Cc1ccc(/C=C/C(=O)c2ccccc2)cc1 | 500 µg/mL (≈ 2250 µM) | 500 µg/mL (≈ 2250 µM) | – | 0 mm | –
COc1cc(C(=O)/C=C/c2ccc(Cl)cc2)cc(OC)c1OC | 500 µg/mL (≈ 1500 µM) | 500 µg/mL (≈ 1500 µM) | – | 0 mm | –
COc1cc(C(=O)/C=C/c2ccccc2)cc(OC)c1OC | 500 µg/mL (≈ 1680 µM) | 500 µg/mL (≈ 1680 µM) | – | 0 mm | –
CC(=O)Nc1ccc(/C=C/C(=O)c2ccccc2)cc1 | 500 µg/mL (≈ 1880 µM) | 500 µg/mL (≈ 1880 µM) | – | 0 mm | –
COc1cc(C(=O)/C=C/c2ccc(N(C)C)cc2)cc(OC)c1OC | 500 µg/mL (≈ 1460 µM) | 500 µg/mL (≈ 1460 µM) | – | 0 mm | –
O=C(/C=C/c1ccccc1)/C=C/c1ccccc1 | – | – | – | – | inactive
COc1cc(C(=O)/C=C/c2ccc(C#N)cc2)cc(OC)c1OC | 500 µg/mL (≈ 1550 µM) | 500 µg/mL (≈ 1550 µM) | – | 0 mm | –
O=C(/C=C/c1ccc([N+](=O)[O-])cc1)c1ccc(Cl)cc1 | 250 µg/mL (≈ 869 µM) | 250 µg/mL (≈ 869 µM) | – | 15 mm | –
O=C(/C=C/C=C/c1ccccc1)/C=C/C=C/c1ccccc1 | – | – | – | – | inactive
COc1ccc(/C=C/C(=O)c2ccccc2)cc1 [4-METHOXY CHALCONE] | 500 µg/mL (≈ 2100 µM) | 500 µg/mL (≈ 2100 µM) | – | 0 mm | –
N#Cc1ccc(/C=C/C(=O)c2ccccc2)cc1 | 250 µg/mL (≈ 1070 µM) | 250 µg/mL (≈ 1070 µM) | – | 17 mm | –
O=C(/C=C/c1ccc(Cl)cc1)c1ccc(Cl)cc1 [4',4-DICHLOROCHALCONE] | 500 µg/mL (≈ 1800 µM) | 500 µg/mL (≈ 1800 µM) | – | 0 mm | –
COc1ccc(/C=C/C(=O)c2ccc(Cl)cc2)cc1O | 500 µg/mL (≈ 1730 µM) | 500 µg/mL (≈ 1730 µM) | – | 0 mm | –

Continued, in another order:

MIC [1] | MIC [3, 5] | MIC [3] | Structure (SMILES) | inhibition zone (IZ) [2] | Activity [4]
500 µg/mL (≈ 1830 µM) | 62.5 µg/mL (≈ 229 µM) | – | COc1cccc(/C=C/C(=O)c2ccc(Cl)cc2)c1 | 15 mm | –
– | 62.5 µg/mL (≈ 248 µM) | – | O=C(/C=C/c1ccc2c(c1)OCO2)c1ccccc1 | – | –
250 µg/mL (≈ 934 µM) | 250 µg/mL (≈ 934 µM) | – | N#Cc1ccc(/C=C/C(=O)c2ccc(Cl)cc2)cc1 | 23 mm | –
500 µg/mL (≈ 1500 µM) | 62.5 µg/mL (≈ 188 µM) | – | COc1cc(/C=C/C(=O)c2ccc(Cl)cc2)cc(OC)c1OC | 0 mm | –
– | 62.5 µg/mL (≈ 190 µM) | – | COc1cccc(/C=C/C(=O)c2cc(OC)c(OC)c(OC)c2)c1 | – | –
62.5 µg/mL (≈ 242 µM) | 62.5 µg/mL (≈ 242 µM) | – | O=C(/C=C/c1ccc(O)cc1)c1ccc(Cl)cc1 | 21 mm | –
125 µg/mL (≈ 392 µM) | 62.5 µg/mL (≈ 196 µM) | – | COc1cc(/C=C/C(=O)c2ccc(Cl)cc2)cc(OC)c1O | 15 mm | –
62.5 µg/mL (≈ 260 µM) | 62.5 µg/mL (≈ 260 µM) | – | O=C(/C=C/c1ccc(O)c(O)c1)c1ccccc1 | 15 mm | –
500 µg/mL (≈ 1740 µM) | 62.5 µg/mL (≈ 218 µM) | – | O=C(/C=C/c1ccc2c(c1)OCO2)c1ccc(Cl)cc1 | 0 mm | –
62.5 µg/mL (≈ 279 µM) | 62.5 µg/mL (≈ 279 µM) | – | O=C(/C=C/c1ccc(O)cc1)c1ccccc1 [4-HYDROXYCHALCONE] | 15 mm | –
62.5 µg/mL (≈ 246 µM) | 62.5 µg/mL (≈ 246 µM) | – | COc1cccc(/C=C/C(=O)c2ccccc2)c1O | 12 mm | –
500 µg/mL (≈ 1650 µM) | 62.5 µg/mL (≈ 206 µM) | 62.5 µg/mL (≈ 206 µM) | COc1ccc(/C=C/C(=O)c2ccc(Cl)cc2)cc1OC | 0 mm | –
250 µg/mL (≈ 1110 µM) | 250 µg/mL (≈ 1110 µM) | – | O=C(/C=C/c1cccc(O)c1)c1ccccc1 [3-HYDROXY CHALCONE] | 17 mm | –
62.5 µg/mL (≈ 228 µM) | 62.5 µg/mL (≈ 228 µM) | – | O=C(/C=C/c1ccc(O)c(O)c1)c1ccc(Cl)cc1 | 14 mm | –
250 µg/mL (≈ 866 µM) | 62.5 µg/mL (≈ 216 µM) | – | COc1cc(/C=C/C(=O)c2ccc(Cl)cc2)ccc1O | 19 mm | –
31.2 µg/mL (≈ 139 µM) | 31.2 µg/mL (≈ 139 µM) | – | O=C(/C=C/c1ccccc1O)c1ccccc1 | 21 mm | –
250 µg/mL (≈ 987 µM) | 250 µg/mL (≈ 987 µM) | – | O=C(/C=C/c1ccc([N+](=O)[O-])cc1)c1ccccc1 | 17 mm | –
62.5 µg/mL (≈ 242 µM) | 62.5 µg/mL (≈ 242 µM) | – | O=C(/C=C/c1ccccc1O)c1ccc(Cl)cc1 | 16 mm | –
125 µg/mL (≈ 483 µM) | 125 µg/mL (≈ 483 µM) | – | O=C(/C=C/c1cccc(O)c1)c1ccc(Cl)cc1 | 20 mm | –
125 µg/mL (≈ 600 µM) | 125 µg/mL (≈ 600 µM) | – | O=C(/C=C/c1ccccc1)c1ccccc1 [CHALCONE] | 30 mm | –

From ChEMBL document CHEMBL1144480, “Study on the substituents' effects of a series of synthetic chalcones against the yeast Candida albicans” (2007)
